The source made the active and inactive calls. The calls are words filed in the database; no cut-off is given here.
Assays:
[1] = molecular target: Serine/threonine-protein kinase ATR (Homo sapiens) (UniProt Q13535); assay: Inhibition of ATR in human Huh-7 cell lysate at 1 uM by KiNativ Profiling analysis relative to control; assay type: subcellular
[2] = molecular target: Cyclin-dependent kinase 13 (Homo sapiens) (UniProt Q14004); assay: Inhibition of CHED Lys2 labeling site harbouring DIKCSNILLNNR in human Huh-7 cell lysate at 1 uM by KiNativ Profiling analysis relative to control; assay type: subcellular
[3] = molecular target: T1, Inhibitor of nuclear factor kappa-B kinase subunit epsilon (Homo sapiens) (UniProt Q14164); assay: Inhibition of IKKe Lys2 labeling site in human Huh-7 cell lysate at 1 uM by KiNativ Profiling analysis relative to control; assay type: subcellular
T1 sequence (whole entry): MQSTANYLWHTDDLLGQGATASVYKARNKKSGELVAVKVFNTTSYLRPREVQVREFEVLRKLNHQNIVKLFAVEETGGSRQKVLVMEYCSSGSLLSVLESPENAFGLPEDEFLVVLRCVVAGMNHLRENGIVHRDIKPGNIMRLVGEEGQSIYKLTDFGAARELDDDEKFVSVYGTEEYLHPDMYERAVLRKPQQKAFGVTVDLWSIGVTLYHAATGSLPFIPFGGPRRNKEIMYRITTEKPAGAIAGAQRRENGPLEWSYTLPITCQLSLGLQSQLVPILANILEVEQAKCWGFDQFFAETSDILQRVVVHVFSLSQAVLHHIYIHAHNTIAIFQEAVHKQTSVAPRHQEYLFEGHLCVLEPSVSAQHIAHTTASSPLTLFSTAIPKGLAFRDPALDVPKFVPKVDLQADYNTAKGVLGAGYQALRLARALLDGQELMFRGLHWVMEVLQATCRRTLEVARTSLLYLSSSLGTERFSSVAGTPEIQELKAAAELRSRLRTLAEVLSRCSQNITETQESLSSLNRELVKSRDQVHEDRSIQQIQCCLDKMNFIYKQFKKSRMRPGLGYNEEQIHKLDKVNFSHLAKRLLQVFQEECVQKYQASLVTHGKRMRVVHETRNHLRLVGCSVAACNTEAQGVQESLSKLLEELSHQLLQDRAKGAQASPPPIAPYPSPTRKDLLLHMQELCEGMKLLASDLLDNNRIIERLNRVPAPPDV

[4] = molecular target: Phosphatidylinositol 4-kinase beta (Homo sapiens) (UniProt Q9UBF8); assay: Inhibition of PI4KB ATP labeling site harbouring VPHTQAVVLNSKDK in human Huh-7 cell lysate at 1 uM by KiNativ Profiling analysis relative to control; assay type: subcellular
[5] = molecular target: Serine/threonine-protein kinase 26 (Homo sapiens) (UniProt Q9P289); assay: Inhibition of MST4 Lys2 labeling site in human Huh-7 cells at 1 uM by KiNativ Profiling analysis relative to control; assay type: cell-based
[6] = molecular target: Calcium/calmodulin-dependent protein kinase kinase 1 (Homo sapiens) (UniProt Q8N5S9); assay: Inhibition of CAMKK1 (unknown origin) at 10 uM by Ambit Kinomescan binding assay
[7] = molecular target: Cyclin-dependent kinase 7 (Homo sapiens) (UniProt P50613); assay: Inhibition of CDK7 (unknown origin) at 10 uM by Ambit Kinomescan binding assay relative to control
[8] = molecular target: Dual specificity mitogen-activated protein kinase kinase 1 (Homo sapiens) (UniProt Q02750); assay: Inhibition of MEK1 (unknown origin) at 10 uM by Ambit Kinomescan binding assay
[9] = molecular target: Myosin light chain kinase, smooth muscle (Homo sapiens) (UniProt Q15746); assay: Inhibition of MYLK (unknown origin) at 10 uM by Ambit Kinomescan binding assay
Method in brief: (§1)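 In vitro ATP-site competition binding assay against a panel of over 420 kinases (KinomeScan), with compound tested at 10 or 1 μM.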

[10] = molecular target: cGMP-dependent protein kinase 2 (Homo sapiens) (UniProt Q13237); assay: Inhibition of PRKG2 (unknown origin) at 10 uM by Ambit Kinomescan binding assay
[11] = molecular target: Ribosomal protein S6 kinase alpha-3 (Homo sapiens) (UniProt P51812); assay: Inhibition of N-terminal RPS6KA3 kinase domain 1 (unknown origin) at 10 uM by Ambit Kinomescan binding assay
[12] = molecular target: Serine/threonine-protein kinase Aurora (Homo sapiens) (UniProt Q96GD4+Q9UQB9+O14965); assay: Inhibition of AurA/B/C ATP labeling site in human Huh-7 cells at 10 uM by KiNativ Profiling analysis relative to control; assay type: cell-based
[13] = Inhibition of KHS1/2 K2 labeling site in human Huh-7 cells at 10 uM by KiNativ Profiling analysis relative to control; conditions: condition cancer
[14] = molecular target: DNA-dependent protein kinase catalytic subunit (Homo sapiens) (UniProt P78527); assay: Inhibition of PRKDC ATP labeling site harbouring EHPFLVKGGEDLR in human Huh-7 cells at 1 uM by KiNativ Profiling analysis relative to control; assay type: cell-based
[15] = molecular target: Fibroblast growth factor receptor 2 (Homo sapiens) (UniProt P21802); assay: Inhibition of FGFR2 (unknown origin) at 10 uM by Ambit Kinomescan binding assay relative to control; values are per cent of control
[16] = tested on: Tyrosine-protein kinase ABL1 (Homo sapiens), P00519 [Q252H]; assay: Inhibition of nonphosphorylated ABL1 Q252H mutant (unknown origin) at 1 uM by Ambit Kinomescan binding assay relative to control
[17] = molecular target: Tyrosine-protein kinase JAK3 (Homo sapiens) (UniProt P52333); assay: Inhibition of JAK3 JH1 catalytic domain (unknown origin) at 1 uM by Ambit Kinomescan binding assay relative to control
[18] = molecular target: Myosin-IIIa (Homo sapiens) (UniProt Q8NEV4); assay: Inhibition of MYO3A (unknown origin) at 1 uM by Ambit Kinomescan binding assay relative to control; method in brief: as §1
[19] = molecular target: Tyrosine-protein kinase receptor UFO (Homo sapiens) (UniProt P30530); assay: Inhibition of AXL ACT labeling site in human A-375 cells at 5 uM by KiNativ Profiling analysis relative to control; assay type: cell-based
[20] = molecular target: Ribosomal protein S6 kinase alpha-2 (Homo sapiens) (UniProt Q15349); assay: Inhibition of RSK3 domain1 Lys2 labeling site in human A-375 cells at 5 uM by KiNativ Profiling analysis relative to control; assay type: cell-based
Method in brief: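 Live A375 melanoma cells treated with compound at 5 or 0.5 μM, then lysed. Lysate kinases were labeled with a lysine-reactive ATP or ADP-biotin probe. Inhibition was read as protection of labeling sites from the probe.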

[21] = molecular target: Tyrosine-protein kinase JAK1 (Homo sapiens) (UniProt P23458); assay: Inhibition of JAK1 domain2 ACT labeling site in human A-375 cells at 0.5 uM by KiNativ Profiling analysis relative to control; assay type: cell-based
[22] = molecular target: Mitogen-activated protein kinase kinase kinase kinase 1 (Homo sapiens) (UniProt Q92918); assay: Inhibition of HPK1 (unknown origin) at 1 uM by Ambit Kinomescan binding assay relative to control; values are per cent of control
[23] = molecular target: Homeodomain-interacting protein kinase 4 (Homo sapiens) (UniProt Q8NE63); assay: Inhibition of HIPK4 (unknown origin) at 1 uM by Ambit Kinomescan binding assay relative to control; values are per cent of control

Sequence of Tyrosine-protein kinase JAK1 (Homo sapiens) (P23458 whole entry, the tested form may be a part): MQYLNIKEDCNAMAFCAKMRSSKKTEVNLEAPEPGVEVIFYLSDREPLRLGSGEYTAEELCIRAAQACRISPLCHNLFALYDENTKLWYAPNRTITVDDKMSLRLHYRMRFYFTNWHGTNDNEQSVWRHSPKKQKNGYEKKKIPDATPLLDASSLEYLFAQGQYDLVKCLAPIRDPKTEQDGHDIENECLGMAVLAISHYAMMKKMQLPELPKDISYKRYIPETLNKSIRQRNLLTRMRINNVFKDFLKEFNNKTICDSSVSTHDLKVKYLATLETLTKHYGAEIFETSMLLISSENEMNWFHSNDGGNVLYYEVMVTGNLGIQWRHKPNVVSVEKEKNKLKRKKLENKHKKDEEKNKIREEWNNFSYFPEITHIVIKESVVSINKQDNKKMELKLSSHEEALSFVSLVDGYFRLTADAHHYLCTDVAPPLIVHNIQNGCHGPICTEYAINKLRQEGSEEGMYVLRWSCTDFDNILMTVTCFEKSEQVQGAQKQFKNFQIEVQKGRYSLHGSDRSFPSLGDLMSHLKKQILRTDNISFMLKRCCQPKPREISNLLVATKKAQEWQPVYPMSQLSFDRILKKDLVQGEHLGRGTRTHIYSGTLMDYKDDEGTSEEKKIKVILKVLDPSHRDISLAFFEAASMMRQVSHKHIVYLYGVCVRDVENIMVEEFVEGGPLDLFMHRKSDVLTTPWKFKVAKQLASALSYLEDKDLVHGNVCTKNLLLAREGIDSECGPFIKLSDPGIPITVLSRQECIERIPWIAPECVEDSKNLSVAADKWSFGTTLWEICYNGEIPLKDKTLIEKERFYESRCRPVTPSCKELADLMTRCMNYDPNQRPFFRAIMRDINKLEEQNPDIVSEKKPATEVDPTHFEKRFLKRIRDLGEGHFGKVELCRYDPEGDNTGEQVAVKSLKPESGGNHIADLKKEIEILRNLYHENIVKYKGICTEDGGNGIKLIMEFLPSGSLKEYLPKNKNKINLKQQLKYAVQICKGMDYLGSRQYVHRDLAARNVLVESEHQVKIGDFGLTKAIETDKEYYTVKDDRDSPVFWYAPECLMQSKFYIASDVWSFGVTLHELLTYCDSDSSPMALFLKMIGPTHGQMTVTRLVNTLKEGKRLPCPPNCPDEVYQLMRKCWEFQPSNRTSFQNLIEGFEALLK
Sequence of Tyrosine-protein kinase receptor UFO (Homo sapiens) (P30530 whole entry, the tested form may be a part): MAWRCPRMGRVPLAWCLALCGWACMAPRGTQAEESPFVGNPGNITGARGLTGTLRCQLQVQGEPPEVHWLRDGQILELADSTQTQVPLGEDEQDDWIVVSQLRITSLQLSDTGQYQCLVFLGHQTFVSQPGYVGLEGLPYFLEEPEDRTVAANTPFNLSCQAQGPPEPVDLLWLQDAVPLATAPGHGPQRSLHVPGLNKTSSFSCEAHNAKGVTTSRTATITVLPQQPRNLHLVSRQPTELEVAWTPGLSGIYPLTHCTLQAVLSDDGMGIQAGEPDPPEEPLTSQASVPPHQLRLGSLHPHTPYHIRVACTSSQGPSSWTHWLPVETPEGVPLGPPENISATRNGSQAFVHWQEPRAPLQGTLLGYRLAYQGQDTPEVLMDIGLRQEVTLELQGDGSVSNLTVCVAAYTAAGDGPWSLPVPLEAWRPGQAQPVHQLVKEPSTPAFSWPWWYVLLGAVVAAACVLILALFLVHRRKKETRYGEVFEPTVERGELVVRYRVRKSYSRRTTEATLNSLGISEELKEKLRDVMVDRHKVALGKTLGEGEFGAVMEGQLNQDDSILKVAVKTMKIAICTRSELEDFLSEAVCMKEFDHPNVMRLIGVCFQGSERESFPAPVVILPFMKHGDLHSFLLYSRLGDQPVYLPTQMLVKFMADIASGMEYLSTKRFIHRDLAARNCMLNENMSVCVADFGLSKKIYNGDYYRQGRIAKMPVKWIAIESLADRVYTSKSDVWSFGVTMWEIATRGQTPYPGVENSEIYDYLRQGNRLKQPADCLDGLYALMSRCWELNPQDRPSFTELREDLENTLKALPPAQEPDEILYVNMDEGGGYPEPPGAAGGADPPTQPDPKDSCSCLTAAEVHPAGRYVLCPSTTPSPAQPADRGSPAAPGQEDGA
Sequence of Ribosomal protein S6 kinase alpha-2 (Homo sapiens) (Q15349 whole entry, the tested form may be a part): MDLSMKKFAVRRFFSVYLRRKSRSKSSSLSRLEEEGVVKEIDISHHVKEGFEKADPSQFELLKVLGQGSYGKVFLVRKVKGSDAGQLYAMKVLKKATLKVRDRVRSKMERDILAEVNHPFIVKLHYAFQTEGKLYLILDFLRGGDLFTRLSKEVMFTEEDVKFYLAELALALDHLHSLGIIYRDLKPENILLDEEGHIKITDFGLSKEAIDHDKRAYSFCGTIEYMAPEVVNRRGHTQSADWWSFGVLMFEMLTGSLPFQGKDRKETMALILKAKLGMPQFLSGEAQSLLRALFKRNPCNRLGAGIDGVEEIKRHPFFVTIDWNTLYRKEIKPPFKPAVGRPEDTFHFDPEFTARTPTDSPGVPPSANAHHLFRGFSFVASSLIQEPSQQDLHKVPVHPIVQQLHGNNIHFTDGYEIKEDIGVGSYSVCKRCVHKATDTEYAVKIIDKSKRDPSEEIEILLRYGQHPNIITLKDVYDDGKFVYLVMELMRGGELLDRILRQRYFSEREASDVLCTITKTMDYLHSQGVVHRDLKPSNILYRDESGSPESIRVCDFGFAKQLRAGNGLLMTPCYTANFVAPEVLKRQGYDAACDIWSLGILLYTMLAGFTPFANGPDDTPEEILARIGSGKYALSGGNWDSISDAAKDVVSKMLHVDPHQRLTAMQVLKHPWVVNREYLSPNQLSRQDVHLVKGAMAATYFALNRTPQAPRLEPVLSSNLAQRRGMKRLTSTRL
Sequence of Dual specificity mitogen-activated protein kinase kinase 1 (Homo sapiens) (Q02750 whole entry): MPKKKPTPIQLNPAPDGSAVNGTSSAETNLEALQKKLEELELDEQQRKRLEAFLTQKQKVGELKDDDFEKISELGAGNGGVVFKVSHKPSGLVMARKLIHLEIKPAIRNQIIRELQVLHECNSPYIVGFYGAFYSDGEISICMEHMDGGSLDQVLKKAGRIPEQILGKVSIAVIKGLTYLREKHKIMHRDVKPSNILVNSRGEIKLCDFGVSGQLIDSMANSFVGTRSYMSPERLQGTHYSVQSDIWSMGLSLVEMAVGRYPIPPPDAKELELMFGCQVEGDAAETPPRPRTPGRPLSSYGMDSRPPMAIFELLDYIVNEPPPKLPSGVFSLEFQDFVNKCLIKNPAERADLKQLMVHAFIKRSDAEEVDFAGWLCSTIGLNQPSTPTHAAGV
Sequence of Serine/threonine-protein kinase 26 (Homo sapiens) (Q9P289 2-416 limits assumed): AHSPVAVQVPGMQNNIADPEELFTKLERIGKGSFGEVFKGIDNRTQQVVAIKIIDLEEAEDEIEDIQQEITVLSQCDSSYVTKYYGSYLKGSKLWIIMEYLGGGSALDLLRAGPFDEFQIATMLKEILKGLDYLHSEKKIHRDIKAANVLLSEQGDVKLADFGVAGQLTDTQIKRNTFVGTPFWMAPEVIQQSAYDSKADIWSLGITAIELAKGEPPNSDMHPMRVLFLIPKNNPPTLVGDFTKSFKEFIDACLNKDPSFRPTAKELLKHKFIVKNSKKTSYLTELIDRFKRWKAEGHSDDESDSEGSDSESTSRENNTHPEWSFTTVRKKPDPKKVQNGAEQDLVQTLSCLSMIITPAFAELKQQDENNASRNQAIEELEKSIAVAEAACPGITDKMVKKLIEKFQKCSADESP
Sequence of Ribosomal protein S6 kinase alpha-3 (Homo sapiens) (P51812 whole entry, the tested form may be a part): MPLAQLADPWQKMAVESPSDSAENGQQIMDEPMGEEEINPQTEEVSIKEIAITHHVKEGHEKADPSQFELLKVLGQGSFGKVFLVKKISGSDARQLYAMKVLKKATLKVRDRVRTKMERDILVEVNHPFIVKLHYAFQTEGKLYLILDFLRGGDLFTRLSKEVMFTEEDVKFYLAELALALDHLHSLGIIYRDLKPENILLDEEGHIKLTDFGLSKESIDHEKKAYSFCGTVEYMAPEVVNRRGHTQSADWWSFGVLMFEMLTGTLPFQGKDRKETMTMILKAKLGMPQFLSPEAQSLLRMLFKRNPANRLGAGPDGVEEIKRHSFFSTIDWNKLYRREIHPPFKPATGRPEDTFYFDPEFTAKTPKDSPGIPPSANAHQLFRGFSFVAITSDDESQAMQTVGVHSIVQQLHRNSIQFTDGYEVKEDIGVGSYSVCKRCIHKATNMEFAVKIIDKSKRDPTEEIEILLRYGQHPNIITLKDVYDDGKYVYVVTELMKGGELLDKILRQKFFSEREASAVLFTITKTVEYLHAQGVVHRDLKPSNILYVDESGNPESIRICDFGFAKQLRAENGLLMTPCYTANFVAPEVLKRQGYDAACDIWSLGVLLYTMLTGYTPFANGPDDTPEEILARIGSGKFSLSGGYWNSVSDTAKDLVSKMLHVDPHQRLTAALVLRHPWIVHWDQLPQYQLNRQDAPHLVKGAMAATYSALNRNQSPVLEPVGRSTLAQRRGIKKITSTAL
Sequence of Cyclin-dependent kinase 7 (Homo sapiens) (P50613 whole entry): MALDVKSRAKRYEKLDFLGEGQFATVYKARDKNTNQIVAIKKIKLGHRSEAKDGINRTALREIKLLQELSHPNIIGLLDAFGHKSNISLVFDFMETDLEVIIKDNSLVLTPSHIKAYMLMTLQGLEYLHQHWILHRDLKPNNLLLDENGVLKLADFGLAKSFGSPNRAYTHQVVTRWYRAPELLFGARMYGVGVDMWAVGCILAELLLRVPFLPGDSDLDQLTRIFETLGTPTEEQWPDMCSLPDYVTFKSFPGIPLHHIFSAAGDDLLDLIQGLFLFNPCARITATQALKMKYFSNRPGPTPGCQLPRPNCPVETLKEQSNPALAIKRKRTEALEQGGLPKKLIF

Structure (SMILES): CNc1cc(Oc2cc(C(=O)Nc3cc(N4CCN(C)CC4)cc(C(F)(F)F)c3)ccc2C)ncn1
- inhibition [1]: 22.6%
- inhibition [2]: 14%
- inhibition [3]: -5.8%
- inhibition [4]: 1.9%
- inhibition [5]: 25.2%

Structure (SMILES): CCN1CCN(Cc2ccc(NC(=O)c3ccc(C)c(Oc4ccnc5[nH]ccc45)c3)cc2C(F)(F)F)CC1
- inhibition [6]: inactive
- inhibition [7]: 2.4%
- inhibition [8]: inactive
- inhibition [9]: inactive
- inhibition [10]: inactive
- inhibition [11]: inactive
- inhibition [12]: 4.1%
- inhibition at 10 µM [13]: 6.6%
- inhibition [14]: 1.4%
- percent of control [15]: 1.4%

Structure (SMILES): CCN1CCN(Cc2ccc(NC(=O)c3ccc(C)c(/C=C/c4cnc5[nH]ccc5c4OC)c3)cc2C(F)(F)F)CC1
- inhibition [16]: 1.4%
- inhibition [17]: 55%
- inhibition [18]: 84%
- inhibition [19]: -6.1%
- inhibition [20]: 16.5%
- inhibition [21]: 5%
- residual activity [22]: 0.55%
- residual activity [23]: 16%
